≈ marks a conversion by molar mass, not a printed value.
How the values were obtained:
[1] = Solution state pH stability in USP buffers at 37 °C; assay type: physicochemical; settings: for Degradation half-life t½: calculated from k
Method in brief: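 Test compound (1 mg/mL acetonitrile stock) added 1:10 to 0.2 M USP buffers (n = 3) in amber vials. Buffers were HCl (pH 2), acid phthalate (pH 3–4), neutralized phthalate (pH 5), phosphate (pH 6–7) and borate (pH 8–10). Incubation at 37 °C, light-protected. Quantified by isocratic C18 HPLC-UV at 300 nm with warfarin IS. Log % remaining plotted against time; half-lives from first-order kinetics.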

[2] = Stability in rat plasma at 37 °C; assay type: in vitro ADME; settings: male, Sprague Dawley
[3] = Solubility in common solvents, shaker method, HPLC; assay type: physicochemical
[4] = cited from earlier work
[5] = Stability in human plasma at 37 °C; assay type: in vitro ADME
[6] = Plasma protein binding by ultracentrifugation/ultrafiltration; assay type: in vitro ADME, human; settings: 37 °C
[7] = cited from earlier work; remark: listed apart in the source

Original concentration remaining ([1]; acidic and neutral conditions, at 193 h): More than 70%
Degradation rate constant k ([1]; pH 2, hydrochloric acid buffer 0.2 M): 0.000506 h⁻¹
Degradation rate constant k ([1]; pH 3, acid phthalate buffer 0.2 M): 0.000353 h⁻¹
Degradation rate constant k ([1]; pH 4, acid phthalate buffer 0.2 M): 0.000151 h⁻¹
Degradation rate constant k ([1]; pH 5, neutralized phthalate buffer 0.2 M): 0.00011 h⁻¹
Degradation rate constant k ([1]; pH 6, phosphate buffer 0.2 M): 0.000147 h⁻¹
Degradation half-life t½ ([1]; pH 6, phosphate buffer 0.2 M): 195.5 days
Degradation rate constant k ([1]; pH 7, phosphate buffer 0.2 M): 0.00247 h⁻¹
Resveratrol remaining ([1]; pH 8, 9 or 10, at 50 and 80 h): Less than 2%
Degradation rate constant k ([1]; pH 8, borate buffer 0.2 M): 0.0488 h⁻¹
Degradation rate constant k ([1]; pH 9, borate buffer 0.2 M): 0.4000 h⁻¹
Degradation half-life t½ ([1]; pH 9, borate buffer 0.2 M): 0.0722 days
Degradation rate constant k ([1]; pH 10, borate buffer 0.2 M): 0.0335 h⁻¹
half-life at 50 µg/mL [2]: 25 h
Solubility ([3]; PEG-400, room temperature (25 °C), mean, n = 3): 373.85 mg/mL (≈ 1640 mM)
Solubility in words ([3]; water): not soluble
half-life at 50 µg/mL [5]: 54 h
Bound fraction (%) ±standard deviation (n = 6) ([6]; human plasma spiked at 5 µg/mL): 98.2 ± 0.41%
Bound fraction (%) ±standard deviation (n = 6) ([6]; human plasma spiked at 12.5 µg/mL): 98.5 ± 0.23%
Bound fraction (%) ±standard deviation (n = 6) ([6]; human plasma spiked at 25 µg/mL): 98.3 ± 0.33%
Plasma protein binding (mean) ([6]; human plasma, over 5, 12.5 and 25 µg/mL): 98%
fraction unbound at 30 min ([6]; human, human plasma, Plasma protein binding (mean), over 5, 12.5 and 25 µg/mL): 0.017
Structure (SMILES): Oc1ccc(/C=C/c2cc(O)cc(O)c2)cc1 [resveratrol, trans-3,5,4′-trihydroxystilbene]
pKa1 [4]: 8.8
pKa2 [4]: 9.8
pKa3 [4]: 11.4
Water solubility [7]: 0.05 mg/mL
